# Test results published in paper PMC9377749 (Molecular Cancer Therapeutics, 2022).
# pIC50: −log10 of the molar value. Peptide text beside a SMILES is read from it. * marks the point of attachment. Doxorubicin(3'-N) = COc1cccc2c1C(=O)c1c(O)c3c(c(O)c1C2=O)C[C@@](O)(C(=O)CO)C[C@@H]3O[C@H]1C[C@H](N*)[C@H](O)[C@H](C)O1; Phosphonoacetyl = O=C(CP(=O)(O)O)*
# Experiments:
# [1] = Tissue distribution and pharmacokinetics in E0771 tumor-bearing mice; format: in vivo, mouse; details: for C max / AUC / Cmax / t 1/2α / t max / t 1/2β: label = analyte
# [2] = system: human iPSCs-derived cardiomyocytes; test: Impedance-based cardiotoxicity; format: cell-based
# H9C2 rat cardiomyocytes = test: In vitro cardiotoxicity; format: cell-based; details: for cytotoxicity in differentiated cardiomyocytes: differentiated H9C2; for cytotoxicity in mitotic cells: mitotic H9C2, 16 hrs treatment, viability 72 hrs later
# Acute toxicity = format: in vivo, mouse; details: mouse, in vivo
# [3] = system: human myeloid progenitors; test: In vitro hematotoxicity, colony growth; format: cell-based
# Outline: (§1)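 Human erythroid and myeloid progenitors grown in MethoCult GF H84434 with continuous exposure to the test compound for 14 days. Progenitor proliferation was scored as colony growth and dose–response curves were fitted to give IC50.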
# [4] = system: human erythroid progenitors; test: In vitro hematotoxicity, colony growth; format: cell-based
# Outline: as §1
# E0771 cells = test: In vitro 2D cytotoxicity; format: cell-based; details: Mus musculus, E0771, 72 h
# MDA-MB-468 cells = test: In vitro 2D cytotoxicity; format: cell-based; details: Homo sapiens, MDA-MB-468, 72 h
# [5] = system: C57BL6 mice (bone marrow repopulation); test: In vivo hematotoxicity, bone marrow transplantation from treated donors; parameters: species or system mouse; details: for survival of mice receiving BM from treated donors: day 41 post-transplantation, donors 58 mg/kg/week Dox or 1,026 mg/kg/week PhAc-ALGP-Dox
# Outline: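 Donor C57BL6 mice received the test compound (1,026 mg/kg/week) or doxorubicin (58 mg/kg/week) by intraperitoneal osmotic minipump for 7 days. Blood and bone marrow were collected 2 days later. Blood counts used a haematology analyser, and subpopulations were analysed by FACS (CTL = CD3+ CD8a+; B = CD45R+; CD4+; NK1.1+), n = 8. Bone marrow cells (1 × 10^7) were injected IV into 9.5 Gy-irradiated recipients, which were followed 41 days.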
# LS 174T cells = test: In vitro 2D cytotoxicity; format: cell-based; details: Homo sapiens, LS174T, 72 h
# recombinant human CD10 = recombinant human CD10 (Homo sapiens, UniProt P08473); test: Peptidase cleavage assay; format: biochemical; details: after exposure to CD10, at 16 hours
# Outline: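 Test compound (2 μM) in 150 mM NaCl, 50 mM Tris, 1% BSA, pH 7.5, at 37°C. Reaction started with recombinant human enzyme at equi-active levels (CD10 0.08, NLN 0.8, THOP1 0.1 μg/mL).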
# patients = details: cited from earlier work
# [6] = MTD determination, weekly dosing; format: in vivo, mouse; details: mouse, in vivo
# Outline: (§2)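 Female nu/nu NMRI mice, 6–8 weeks old, carried subcutaneous MDA-MB-468 xenografts (5 × 10^6 cells in PBS:Matrigel 1:1, right posterior flank). Healthy mice served alongside. Test compound was given weekly at 103, 206 or 309 mg/kg. Body weight, survival and tumor volume were monitored periodically during and after treatment, n = 5, mean ± SD.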
# [7] = system: MDA-MB-468 tumor bearing mice; test: MTD determination, weekly dosing; format: in vivo, mouse
# Outline: as §2
# mice = test: Acute toxicity; format: in vivo, mouse; details: from LD50
# [8] = Plasma pharmacokinetics after IV administration in healthy mice; format: in vivo, mouse
# Outline: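 Healthy mice (n = 5 per group) received a single IV dose of test compound at 849.5 mg/kg. A second set received equimolar doses: test compound 23.6 mg/kg versus doxorubicin 13.3 mg/kg. Plasma levels of prodrug, peptide-doxorubicin intermediates and free doxorubicin were followed over time and t1/2 was determined.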
# [9] = Tissue imaging by MALDI-FTICR MSI in E0771 tumor-bearing mice; format: in vivo, mouse; details: 849.5 mg/kg IV
# Outline: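 Female C57BL6 mice carried orthotopic E0771 tumors (1 × 10^6 cells in PBS injected into the mammary fat pad). Test compound was given IV at 849.5 mg/kg (reference doxorubicin 23 mg/kg). Whole-body and tumor sections were taken at 15 min, 24 h and 48 h and imaged by MALDI-FTICR MSI for free doxorubicin and metabolites, with H&E overlay.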
# [10] = heart, IV Doxorubicin 92 μmol/kg
# [11] = heart, IV PhAc-ALGP-Dox 92 μmol/kg
# [12] = kidney, IV Doxorubicin 92 μmol/kg
# [13] = kidney, IV PhAc-ALGP-Dox 92 μmol/kg
# [14] = liver, IV Doxorubicin 92 μmol/kg
# [15] = liver, IV PhAc-ALGP-Dox 92 μmol/kg
# [16] = plasma, IV Doxorubicin 92 μmol/kg
# [17] = plasma, IV PhAc-ALGP-Dox 92 μmol/kg
# [18] = tumor, IV Doxorubicin 92 μmol/kg
# [19] = tumor, IV PhAc-ALGP-Dox 92 μmol/kg
# recombinant human CD10, sequence (P08473 whole entry): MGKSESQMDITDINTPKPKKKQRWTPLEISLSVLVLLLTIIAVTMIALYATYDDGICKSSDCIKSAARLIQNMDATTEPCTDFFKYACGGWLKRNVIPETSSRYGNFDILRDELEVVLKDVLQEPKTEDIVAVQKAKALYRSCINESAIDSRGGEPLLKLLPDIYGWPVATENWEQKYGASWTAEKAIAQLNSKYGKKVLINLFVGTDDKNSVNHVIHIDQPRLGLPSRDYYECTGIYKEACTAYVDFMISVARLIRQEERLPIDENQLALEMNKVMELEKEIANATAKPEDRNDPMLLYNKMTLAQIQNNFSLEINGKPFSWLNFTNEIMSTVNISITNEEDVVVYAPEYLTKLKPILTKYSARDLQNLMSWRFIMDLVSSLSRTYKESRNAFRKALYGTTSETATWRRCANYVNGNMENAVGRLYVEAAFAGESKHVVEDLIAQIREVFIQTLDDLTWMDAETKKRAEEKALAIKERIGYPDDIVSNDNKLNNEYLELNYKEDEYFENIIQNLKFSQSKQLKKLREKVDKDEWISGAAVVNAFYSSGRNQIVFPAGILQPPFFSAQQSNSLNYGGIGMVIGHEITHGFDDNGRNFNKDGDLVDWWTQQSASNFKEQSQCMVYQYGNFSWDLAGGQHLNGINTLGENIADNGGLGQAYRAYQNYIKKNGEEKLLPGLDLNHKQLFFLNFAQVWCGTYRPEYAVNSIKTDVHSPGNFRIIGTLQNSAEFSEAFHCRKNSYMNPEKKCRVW
compound,measurement,setting,value
"COc1cccc2c1C(=O)c1c(O)c3c(c(O)c1C2=O)C[C@@](O)([C@@H](O)CO)C[C@@H]3O[C@H]1C[C@H](N)[C@H](O)[C@H](C)O1 [DoxOL, Doxorubicinol]",C max,"[1]; heart, IV DTS-201 92 μmol/kg",<LoQ
same,AUC,[1]; [10],54
same,Cmax,[1]; [10],0.86 µM
same,t 1/2α,[1]; [10],47
same,t max,[1]; [10],240
same,C max,[1]; [11],<LoQ
same,AUC,"[1]; kidney, IV DTS-201 92 μmol/kg",49.7
same,Cmax,"[1]; kidney, IV DTS-201 92 μmol/kg",1.48 µM
same,t 1/2β,"[1]; kidney, IV DTS-201 92 μmol/kg",27.1
same,t max,"[1]; kidney, IV DTS-201 92 μmol/kg",240
same,AUC,[1]; [12],168
same,Cmax,[1]; [12],6.8 µM
same,t 1/2α,[1]; [12],2.5
same,t 1/2β,[1]; [12],49
same,t max,[1]; [12],30
same,AUC,[1]; [13],20.8
same,Cmax,[1]; [13],1.96 µM
same,t 1/2α,[1]; [13],1
same,t 1/2β,[1]; [13],19.7
same,t max,[1]; [13],30
same,AUC,"[1]; liver, IV DTS-201 92 μmol/kg",30.8
same,Cmax,"[1]; liver, IV DTS-201 92 μmol/kg",0.67 µM
same,t 1/2β,"[1]; liver, IV DTS-201 92 μmol/kg",33.4
same,t max,"[1]; liver, IV DTS-201 92 μmol/kg",120
same,AUC,[1]; [14],104
same,Cmax,[1]; [14],6 µM
same,t 1/2α,[1]; [14],2.2
same,t 1/2β,[1]; [14],33.3
same,AUC,[1]; [15],10.6
same,Cmax,[1]; [15],0.44 µM
same,t 1/2β,[1]; [15],21.7
same,t max,[1]; [15],240
same,C max,"[1]; plasma, IV DTS-201 92 μmol/kg",<LoQ
same,C max,[1]; [16],<LoQ
same,C max,[1]; [17],<LoQ
same,C max,"[1]; tumor, IV DTS-201 92 μmol/kg",<LoQ
same,AUC,[1]; [18],8
same,Cmax,[1]; [18],0.12 µM
same,t max,[1]; [18],"2,880"
same,C max,[1]; [19],<LoQ
"COc1cccc2c1C(=O)c1c(O)c3c(c(O)c1C2=O)C[C@@](O)(C(=O)CO)C[C@@H]3O[C@H]1C[C@H](N)[C@H](O)[C@H](C)O1 [Dox, Doxorubicin, reference compound]",cardiotoxicity (cellular impedance),[2]; by 72 hours,100%
same,cytotoxicity in differentiated cardiomyocytes,H9C2 rat cardiomyocytes,nanomolar potency
same,cytotoxicity in mitotic cells,H9C2 rat cardiomyocytes,nanomolar potency
same,LD50,Acute toxicity,17 mg/kg
same,pIC50,[3],8.00
same,pIC50,[4],7.70
same,pIC50,E0771 cells,7.70
same,pIC50,MDA-MB-468 cells,6.96
same,t 1/2α,[1]; [10],5.6
same,t 1/2α,[1]; [12],2.7
same,t 1/2α,[1]; [14],2.1
same,concentration at 72 hours,"[1]; mouse, tumor, intravenous, 53.4 mg/kg",7.3 µM
same,t 1/2α,[1]; [16],0.2
same,survival of mice receiving BM from treated donors,[5],30%
same,pIC50,LS 174T cells,7.70
COc1cccc2c1C(=O)c1c(O)c3c(c(O)c1C2=O)C[C@@](O)(C(=O)CO)C[C@@H]3O[C@H]1C[C@H](NC(=O)[C@@H]2CCCN2C(=O)CNC(=O)[C@@H](N)CC(C)C)[C@H](O)[C@H](C)O1 [LGP-Dox],amount of LGP-Dox detected from PhAc-ALGP-Dox,recombinant human CD10,2.65%
same,t 1/2α,[1]; [13],0.1
same,t 1/2α,[1]; [17],0.15
"COc1cccc2c1C(=O)c1c(O)c3c(c(O)c1C2=O)C[C@@](O)(C(=O)CO)C[C@@H]3O[C@H]1C[C@H](NC(=O)[C@H](CC(C)C)NC(=O)[C@H](C)NC(=O)[C@H](CC(C)C)NC(=O)CCNC(=O)CCC(=O)O)[C@H](O)[C@H](C)O1 [DTS-201, reference compound]",tolerated dose relative to the standard dose of Dox,patients,3.75 fold
same,well tolerated dose in patients,patients; clinical trial,up to 400 mg/m^2
same,t 1/2α,"[1]; heart, IV DTS-201 92 μmol/kg",0.2
same,t 1/2α,"[1]; kidney, IV DTS-201 92 μmol/kg",0.4
same,t 1/2α,"[1]; liver, IV DTS-201 92 μmol/kg",0.6
same,t 1/2α,"[1]; plasma, IV DTS-201 92 μmol/kg",0.25
same,t 1/2α,"[1]; tumor, IV DTS-201 92 μmol/kg",0.4
COc1cccc2c1C(=O)c1c(O)c3c(c(O)c1C2=O)C[C@@](O)(C(=O)CO)C[C@@H]3O[C@H]1C[C@H](NC(=O)[C@@H]2CCCN2C(=O)CN)[C@H](O)[C@H](C)O1 [GP-Dox],t 1/2α,[1]; [11],0.3
same,t 1/2α,[1]; [13],0.2
same,t 1/2α,[1]; [15],1.4
same,t 1/2α,[1]; [17],0.2
same,t 1/2α,[1]; [19],0.5
COc1cccc2c1C(=O)c1c(O)c3c(c(O)c1C2=O)C[C@@](O)(C(=O)CO)C[C@@H]3O[C@H]1C[C@H](NC(=O)[C@@H]2CCCN2C(=O)CNC(=O)[C@H](CC(C)C)NC(=O)[C@H](C)NC(=O)CP(=O)(O)O)[C@H](O)[C@H](C)O1 [PhAc-ALGP-Dox] (Phosphonoacetyl-ALGP-{Doxorubicin(3'-N)}),concentrations at which alterations were induced,"[2]; cellular impedance, up to 72 h",> 5 µM
same,MTD at 672 h,[6],154 mg/kg
same,highest tolerated dose as Dox equivalent,[7]; every weeks × 4,87 mg/kg Dox equivalent
same,higher tolerability compared with the parental drug,[7]; in vivo,10 fold
same,body weight loss,"[7]; tumor bearing mice, four cycles of 206 mg/kg weekly, mild but reversible",15%
same,cytotoxicity in differentiated cardiomyocytes,H9C2 rat cardiomyocytes,essentially resilient
same,cytotoxicity in mitotic cells,H9C2 rat cardiomyocytes,considerably less affected
same,times more payload that can be administered than Dox,mice,27 times
same,LD50,Acute toxicity,780 mg/kg
same,t 1/2α,[1]; [11],0.17
same,greater retention of Dox in the tumor microenvironment compared with the parental drug,[1]; in vivo,5 fold
same,t 1/2α,[1]; [13],0.1
same,t 1/2α,[1]; [15],0.7
same,t 1/2α,[1]; [17],0.21
same,free Dox exposure lower than after equimolar dosage of Dox,"[1]; plasma, PhAc-ALGP-Dox 94.4 mg/kg vs Dox 53.4 mg/kg",15 fold
same,t 1/2α,[1]; [19],0.3
same,intratumoral free Dox concentration lower than after equimolar Dox,"[1]; tumor, PhAc-ALGP-Dox 94.4 mg/kg vs Dox 53.4 mg/kg",2.8 fold
same,increase of exposure to free Dox compared with administration of Dox (13.3 mg/kg),"[8]; 849.5 mg/kg PhAc-ALGP-Dox, molar concentration 36-fold higher",1.9 fold
same,free Dox lower than after Dox,"[8]; equimolar doses, PhAc-ALGP-Dox 23.6 mg/kg vs Dox 13.3 mg/kg",19 fold
same,half-life,"[8]; mouse, in vivo, iv, 849.5 mg/kg",6.5 to 8.5 min
same,time for which presence of free Dox in tumor remained stable,[9],≥ 48 h
same,reduction of circulating cytotoxic T lymphocytes (CTL) in donor mice,"[5]; 1,026 mg/kg/week via osmotic minipumps, 7 days",15%
same,survival of mice receiving BM from treated donors,[5],80%
